Measured values from ChEMBL document CHEMBL1144709, “Cycloartane-type triterpenoids from the resinous exudates of Commiphora opobalsamum” (J Nat Prod, 2008).

Assays:
[1] = test system: PC-3; test: Cytotoxicity against human PC3 cells by MTT assay; assay type: functional, cell-based
Outline: (§1)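 Cells in 96-well plates exposed to test compounds for 48 h. MTT (5 mg/mL in PBS) then added and plates held 2 h at 37 °C under 5% CO2. Absorbance read at 570 nm and IC50 values reported.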

[2] = test system: DU-145; test: Cytotoxicity against human DU145 cells by MTT assay; assay type: functional, cell-based; outline: as §1

| Compound | IC50 [1] [µM] | IC50 [2] [µM] |
| --- | --- | --- |
| C[C@H](C/C=C/C(C)(C)O)[C@H]1CC[C@@]2(C)[C@@H]3CC[C@H]4C(C)(C)[C@@H](O)[C@H](O)[C@H](O)[C@@]45C[C@@]35CC[C@]12C | 10.3 | 34.7 |
| CC(C)=CCC[C@@H](C)[C@H]1CC[C@@]2(C)[C@@H]3CC[C@H]4C(C)(C)[C@@H](O)C[C@H](O)[C@@]45C[C@@]35CC[C@]12C | > 50 | > 50 |
| CC(C)=CCC[C@@H](C)[C@H]1CC[C@@]2(C)[C@@H]3CC[C@H]4C(C)(C)[C@@H](OC(=O)CC(C)C)[C@H](O)[C@H](O)[C@@]45C[C@@]35CC[C@]12C | 28.4 | > 50 |
| CC(=O)O[C@H]1[C@H](O)[C@H](O)[C@]23C[C@]24CC[C@]2(C)[C@@H]([C@H](C)CCC=C(C)C)CC[C@@]2(C)[C@@H]4CC[C@H]3C1(C)C | 15.4 | 20.7 |
| CC(C)=CCC[C@@H](C)[C@H]1CC[C@@]2(C)[C@@H]3CC[C@H]4C(C)(C)[C@H](O)[C@H](O)[C@H](O)[C@@]45C[C@@]35CC[C@]12C | > 50 | > 50 |
| CC(=O)O[C@H]1[C@@H](O)[C@H](O)C(C)(C)[C@@H]2CC[C@@H]3[C@]4(CC[C@]5(C)[C@@H]([C@H](C)CCC=C(C)C)CC[C@@]35C)C[C@]124 | 13.4 | > 50 |
| CC(C)=CCC[C@@H](C)[C@H]1CC[C@@]2(C)[C@@H]3CC[C@H]4C(C)(C)[C@@H](O)[C@H](O)[C@H](O)[C@@]45C[C@@]35CC[C@]12C | 10.1 | 37.2 |
